Assay [1] relates to Rattus norvegicus. Put plainly: Antianaphylactic activity against IgE-mediated rat passive cutaneous anaphylaxis (PCA) model after intraperitoneal administration. The assay is classed as functional. Particulars: ip. Summed up:
(§1)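 Female Sprague-Dawley rats (~200 g) received rat anti-ovoalbumin IgE antiserum intradermally at four back sites. Drug in 2% gum arabic given po (10 mL/kg) 10 min or ip (5 mL/kg) 5 min before challenge. Blue-spot area measured at 30 min versus vehicle controls. ED50 by linear regression on at least three doses.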

Assay [2] has as its system Rattus norvegicus. Put plainly: Antianaphylactic activity against IgE-mediated rat passive cutaneous anaphylaxis (PCA) model after oral administration. Type of assay: functional. Put shortly:
as §1

Assay [3] has as its system Cavia porcellus. Put plainly: Aantianaphylactic activity at the bronchopulmonary level against IgG-mediated APA model of guinea pig when administered intraperitoneally. Type of assay: functional. The conditions noted are these: ip. Summed up:
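Guinea pigs (either sex, 300-400 g) sensitized by a single ip dose of ovoalbumin in liquid petrolatum (20 mg/mL). Tested 3 weeks later. Drug given ip in 2% gum arabic (5 mL/kg) 30 min before aerosol challenge with 2% ovoalbumin. Read-out is delay to severe dyspnea in seconds, with 3 min cutoff. ED50 by linear regression.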

The species entered for assay [4] is Cavia porcellus. Put plainly: Inhibitory effect on Antigen-induced SRS-A (slow reacting substance of anaphylaxis) like material release from sensitized guinea pig lung fragments at a concentration of 10 E -5 M. The assay is classed as functional. Put shortly:
(§2)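 Lungs from ovoalbumin-sensitized guinea pigs were taken at 3 weeks and minced in Krebs' solution (0.1 g tissue/mL). Suspension incubated 15 min at 37 °C. Drug added, then ovoalbumin 1 μg 5 min later, for 15 min at 37 °C. SRS-A-like activity of the filtrate assayed on isolated guinea pig ileum, as % inhibition versus saline controls.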

The species entered for assay [5] is Cavia porcellus. The assay can be described thus: Inhibitory effect on Antigen-induced SRS-A (slow reacting substance of anaphylaxis) like material release from sensitized guinea pig lung fragments at a concentration of 10 E -6 M. The assay is classed as functional. Summed up: as §2
Assay [6] is filed under the species Cavia porcellus. Put plainly: Inhibitory effect on Antigen-induced SRS-A (slow reacting substance of anaphylaxis) like material release from sensitized guinea pig lung fragments at a concentration of 10 E -8 M. Type of assay: functional. Summed up: as §2
Assay [7] relates to Rattus norvegicus. The assay can be described thus: Antianaphylactic activity at the bronchopulmonary level against IgE-mediated rat PPA model when administered intravenously. Type of assay: functional. Particulars: iv. Summed up:
(§3)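 Rats passively sensitized iv with anti-ovoalbumin serum (1 mL/rat). Challenge was iv ovoalbumin 4 mg/kg. Bronchoconstriction measured as air overflow (Konzett-Rössler). Drug given po in 2% gum arabic (10 mL/kg) 30 min before, or iv in 10% DMSO (1 mL/kg) 15 min before. ED50 by linear regression.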

In assay [8] the test system is Rattus norvegicus. Put plainly: Antianaphylactic activity at the bronchopulmonary level against IgE-mediated rat PPA model when administered orally. Particulars: po. Type of assay: functional. Put shortly: as §3
The species named for assay [9] is Cavia porcellus. The assay can be described thus: Inhibitory effect on Antigen-induced SRS-A (slow reacting substance of anaphylaxis) like material release from sensitized guinea pig lung fragments at a concentration of 10 E -7 M. The assay is classed as functional. Put shortly:
as §2

Assay [10] is filed under the species Cavia porcellus. Put plainly: Inhibitory effect on Antigen-induced SRS-A (slow reacting substance of anaphylaxis) like material release from sensitized guinea pig lung fragments at a concentration of 10 E -4 M. The assay is classed as functional. Summed up: as §2
The subject of assay [11] is Rattus norvegicus. The assay can be described thus: Antianaphylactic activity against IgE-mediated rat PCA model after oral administration; Not active. Type of assay: functional, organism-based. Put shortly:
as §1

The source made the active and inactive calls.

For `CCOCCOC(=O)C(=O)Nc1nc(-c2c(-c3c(F)cccc3Cl)noc2C)cs1`, the ED50 is greater than 10 mg/kg in assay [1] and greater than 30 mg/kg in [2].

For the molecule `CCOCCOC(=O)C(=O)Nc1nc(-c2cc(OCc3ccccc3)no2)cs1`, the values for the ED50 in assay [1] and in assay [2] were 3.7 mg/kg and greater than 100 mg/kg, respectively.

Regarding `CC(C)(C)OC(=O)C(=O)Nc1nc(-c2cc(-c3ccccc3)no2)cs1`, the ED50 was 9 mg/kg in [1] and 7 mg/kg in assay [2].

Regarding `O=C(Nc1nc(-c2cc(-c3c(F)cccc3Cl)no2)cs1)C(=O)OCc1ccccc1`, the ED50 in assay [1] and in assay [2] was greater than 30 mg/kg throughout.

As for `CCOCCOC(=O)C(=O)Nc1nc(-c2cc(Br)no2)cs1`, the ED50 in [1] is 11 mg/kg; in [2], greater than 30 mg/kg.

Regarding `CCOCCOC(=O)C(=O)Nc1nc(-c2cc(CO)on2)cs1`, the ED50 was determined as 1.8 mg/kg in assay [1] and 14 mg/kg in [2].

As for `NCCO.O=C(O)C(=O)Nc1nc(-c2cc(Cl)no2)cs1`, the ED50 in assay [1] and in [2] was greater than 30 mg/kg throughout.

Take `O=C(O)C(=O)Nc1nc(-c2cc(Br)no2)cs1`: the ED50 was 3 mg/kg in assay [1] and greater than 30 mg/kg in assay [2].

In the case of `NCCCC[C@H](N)C(=O)O.O=C(O)C(=O)Nc1nc(-c2cc(-c3ccccc3)no2)cs1`, the ED50 in assay [1] stood at 0.24 mg/kg; in assay [2] it was 2.4 mg/kg.

Take `NCCO.O=C(O)C(=O)Nc1nc(-c2cc(-c3ccccc3)on2)cs1`: the results for the ED50 in assay [1] and in assay [2] were 0.23 mg/kg and 2.6 mg/kg, respectively.

Consider `CCOCCOC(=O)C(=O)Nc1nc(-c2cc(Cl)no2)cs1`, for which the ED50 in assay [1] is 6 mg/kg; in [2], greater than 30 mg/kg.

Take `CCOCCOC(=O)C(=O)Nc1nc(-c2cc(-c3c(F)cccc3Cl)no2)cs1`: the values for the ED50 in assay [1] and in assay [2] were 1.1 mg/kg and greater than 30 mg/kg, respectively.

On to `CCOCCOC(=O)C(=O)Nc1nc(-c2cc(-c3ccccc3)on2)cs1`, for which the values for the ED50 in [1] and in [2] were 0.2 mg/kg and 13 mg/kg, respectively.

For `NCCO.O=C(O)C(=O)Nc1nc(-c2cc(Br)no2)cs1`, the ED50 in assay [1] was 7 mg/kg; in assay [2] it was greater than 30 mg/kg.

With `CCOCCOC(=O)C(=O)Nc1nc(-c2cc(C)on2)cs1`, the ED50 in [1] amounted to 1.3 mg/kg; in assay [2] it was 2 mg/kg.

With `NCCCC[C@H](N)C(=O)O.O=C(O)C(=O)Nc1nc(-c2conc2-c2ccccc2)cs1`, the ED50 in assay [1] and in assay [2] was greater than 100 mg/kg throughout.

Regarding `CCOCCOC(=O)C(=O)Nc1nc(-c2c(-c3ccccc3)noc2C)cs1`, the figures for the ED50 in [1] and in assay [2] were greater than 10 mg/kg and greater than 100 mg/kg, respectively.

As to `CCOCCOC(=O)C(=O)Nc1nc(-c2cc(OC)no2)cs1`, the ED50 in [1] was 3 mg/kg; in assay [2], 11 mg/kg.

On to `NCCO.O=C(O)C(=O)Nc1nc(-c2cc(CO)on2)cs1`, for which the ED50 in assay [1] was greater than 100 mg/kg; in [2], greater than 30 mg/kg.

Take `CCOC(=O)C(=O)Nc1nc(-c2cc(C)no2)cs1`: the ED50 was 0.2 mg/kg in assay [1] and 0.7 mg/kg in [2].

For the molecule `Cc1cc(-c2csc(NC(=O)C(=O)O)n2)on1.NCCCC[C@H](N)C(=O)O`, the values for the ED50 in assay [1] and in assay [2] were 0.3 mg/kg and 6 mg/kg, respectively.

Take `NCCO.O=C(O)C(=O)Nc1nc(-c2cc(CO)no2)cs1`: the ED50 in assay [1] was found to be 0.007 mg/kg; in assay [2] it was 0.7 mg/kg.

As to `NCCCC[C@H](N)C(=O)O.O=C(O)C(=O)Nc1nc(-c2cc(Br)no2)cs1`, the ED50 was found to be 0.5 mg/kg in assay [1] and 8 mg/kg in assay [2].

As for `CCOCCOC(=O)C(=O)Nc1nc(-c2cc(Br)no2)c(CC)s1`, the ED50 stood at 3 mg/kg in assay [1] and 9 mg/kg in assay [2].

Consider `COc1cc(-c2csc(NC(=O)C(=O)O)n2)on1.NCCO`, for which the ED50 in assay [1] came to 1.2 mg/kg; in [2] it was 8 mg/kg.

In the case of `NCCO.O=C(O)C(=O)Nc1nc(-c2cc(-c3ccccc3)no2)cs1`, the ED50 in [1] was 0.24 mg/kg; in assay [2], 0.6 mg/kg.

With `NCCO.O=C(O)C(=O)Nc1nc(-c2conc2-c2c(F)cccc2Cl)cs1`, the values for the ED50 in [1] and in assay [2] were 30 mg/kg and greater than 100 mg/kg, respectively.

Regarding `CCOCCOC(=O)C(=O)Nc1nc(-c2cc(COC)no2)cs1`, the ED50 in [1] came to 2.4 mg/kg; in assay [2], 0.7 mg/kg.

Turning to `CCOCCOC(=O)C(=O)Nc1nc(-c2cc(C)no2)cs1` [ASOBAMAST], the ED50 in assay [3] was 185 mg/kg; in [1] it was 0.04 mg/kg; in assay [2], 1.3 mg/kg; in assay [7], 0.09 mg/kg; in [8], 4.7 mg/kg. The Inhibition in assay [4] is 52%; in assay [5] it was 48%; in [6], 18%; in [9] it was 43%.

As to `NCCO.O=C(O)C(=O)Nc1nc(-c2cc(-c3c(F)cccc3Cl)no2)cs1`, the values for the ED50 in assay [1] and in assay [2] were 2.4 mg/kg and greater than 30 mg/kg, respectively.

Take `Cc1cc(-c2csc(NC(=O)C(=O)O)n2)no1.NCCCC[C@H](N)C(=O)O`: the ED50 worked out at 1.7 mg/kg in [1] and 17 mg/kg in assay [2].

For the molecule `O=C([O-])c1cc(=O)c2c(OCC(O)COc3cccc4oc(C(=O)[O-])cc(=O)c34)cccc2o1.[Na+].[Na+]` [CROMOLYN SODIUM], the ED50 in [3] was greater than 1000 mg/kg; in assay [1], 12 mg/kg; in assay [7], 0.82 mg/kg; in assay [8], greater than 100 mg/kg. The Inhibition in [10] was determined as 46%; in [4] it was 38%; in [5], 20%. Moreover, in assay [11], the ED50 result was “inactive”.

`CCOCCOC(=O)C(=O)Nc1nc(-c2cc(C(=O)OCC)no2)cs1`: the ED50 in assay [1] was 0.08 mg/kg; in assay [2] it was 1.9 mg/kg.

As to `COCCOC(=O)C(=O)Nc1nc(-c2cc(Br)no2)cs1`, the ED50 is 7 mg/kg in assay [1] and greater than 100 mg/kg in [2].

Turning to `CCOCCOC(=O)C(=O)Nc1nc(-c2conc2C)cs1`, the ED50 in [1] and in assay [2] was greater than 100 mg/kg in each case.

For `CCOC(=O)C(=O)Nc1nc(-c2cc(Br)no2)cs1`, the ED50 in assay [1] is 12 mg/kg; in [2] it was greater than 100 mg/kg.

In general, ED50 refers to the dose that gives a 50% effect, or the effect in half of the subjects. What is called Inhibition is the drop in the measured response relative to a control, in per cent.

The values are drawn from ChEMBL document CHEMBL1125874, “N-(4-Isoxazolylthiazol-2-yl)oxamic acid derivatives as potent orally active antianaphylactic agents” (1991).
